Molecules are shown by their SMILES.
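Note: active if original authors judged signal statistically different from baseline.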

This test has as its target T1, UniProt Q8VGL0.
T1 sequence (whole entry): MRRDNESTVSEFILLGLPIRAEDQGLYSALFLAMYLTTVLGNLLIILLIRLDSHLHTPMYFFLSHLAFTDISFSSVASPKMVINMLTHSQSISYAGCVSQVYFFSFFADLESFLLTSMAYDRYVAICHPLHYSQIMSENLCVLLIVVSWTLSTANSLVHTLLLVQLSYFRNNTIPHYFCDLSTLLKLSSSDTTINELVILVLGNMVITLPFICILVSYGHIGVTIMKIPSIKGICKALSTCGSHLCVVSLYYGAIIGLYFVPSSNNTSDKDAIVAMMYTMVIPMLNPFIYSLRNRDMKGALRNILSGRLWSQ
The settings on record: stereoisomer not certain. Summed up: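 Whether a receptor–molecule pair is responsive (active) rests on the original authors' judgment that its measured signal was statistically different from baseline. Pairs without that judgment are non-responsive (inactive). Sources used varied assay methods, commonly transient luciferase assays in mammalian cell lines.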
As for `CCCO`, the “odorant receptor agonist call” value was “inactive”.

For the molecule `CCCCCCCCC=CC=O`, the “odorant receptor agonist call” value was “inactive”.

Turning to `CCC(C)O` (centres undefined), the “odorant receptor agonist call” value is “inactive”.

For `CCCCCCCOC(=O)C(C)C`, the “odorant receptor agonist call” value was “inactive”.

On to `C=CC(=O)CCCCC`, for which the “odorant receptor agonist call” value was “inactive”.

For `C=CC(=C)CCC=C(C)C`, the “odorant receptor agonist call” value was “inactive”.

In the case of `OCCCCCCCCCO`, the “odorant receptor agonist call” value was “inactive”.

For `COc1nccnc1C`, the “odorant receptor agonist call” value was “inactive”.

As for `CCCCCCC(C)O` (centres undefined), the “odorant receptor agonist call” value is “inactive”.

Turning to `CCCCCCCCOC=O`, the “odorant receptor agonist call” value was “inactive”.

On to `CC(=O)C1(C)CC2=C(CCCC2(C)C)CC1C` (centres undefined), for which the “odorant receptor agonist call” value was “inactive”.

Regarding `O=C(OCc1ccccc1)c1ccccc1O`, the “odorant receptor agonist call” value is “inactive”.

In the case of `CCc1ccc(O)cc1`, the “odorant receptor agonist call” value is “inactive”.

`CCC(C)c1nccnc1OC` (centres undefined): the “odorant receptor agonist call” value is “inactive”.

On to `COc1cnccn1`, for which the “odorant receptor agonist call” value is “inactive”.

Take `CC=Cc1ccc(OC)cc1`: the “odorant receptor agonist call” value is “inactive”.

Consider `CCCC=O`, for which the “odorant receptor agonist call” value is “inactive”.

Consider `C=C(C)C1CCC(C)C(O)C1` (centres undefined), for which the “odorant receptor agonist call” value was “active”.

Take `CCc1ncc(C)nc1CC`: the “odorant receptor agonist call” value is “inactive”.

Regarding `Cc1c(C)c(C)c(C=O)c(C)c1C`, the “odorant receptor agonist call” value was “inactive”.

For the molecule `CC(C)CCN`, the “odorant receptor agonist call” value is “inactive”.

With `OCC=Cc1ccccc1`, the “odorant receptor agonist call” value is “inactive”.

For the molecule `CC1CCC(C(C)C)C(=O)C1` (centres undefined), the “odorant receptor agonist call” value was “inactive”.

Consider `CCCCCC(C=O)=Cc1ccccc1`, for which the “odorant receptor agonist call” value is “inactive”.

Turning to `COc1nccnc1C(C)C`, the “odorant receptor agonist call” value was “inactive”.

Regarding `CCSCC`, the “odorant receptor agonist call” value is “inactive”.

As for `CCc1occc(=O)c1O`, the “odorant receptor agonist call” value is “inactive”.

`CC(C)=CCCC(C)=CCOC(=O)C(C)C`: the “odorant receptor agonist call” value was “inactive”.

Turning to `CC(C)CS`, the “odorant receptor agonist call” value is “inactive”.

On to `CCc1ccccc1O`, for which the “odorant receptor agonist call” value was “active”.

Consider `C=CC(C)=CCC=C(C)CCC=C(C)C`, for which the “odorant receptor agonist call” value was “inactive”.

In the case of `CC(=O)C=CC1=C(C)CCCC1(C)C`, the “odorant receptor agonist call” value is “inactive”.

Regarding `CC1(C)CC(=O)CC(=O)C1`, the “odorant receptor agonist call” value was “inactive”.

`O=C(O)C1CCC1`: the “odorant receptor agonist call” value was “inactive”.

For the molecule `C=C(C)C1CC=C(C)CC1` (centres undefined), the “odorant receptor agonist call” value is “inactive”.

Regarding `CCCCCCC(=O)OCCCC`, the “odorant receptor agonist call” value was “inactive”.

As to `Cc1ccccc1OC(=O)C(C)C`, the “odorant receptor agonist call” value is “inactive”.

For `CC(CC=O)CCCC(C)(C)O` (centres undefined), the “odorant receptor agonist call” value was “inactive”.

Consider `CCOC(=O)C(C)CC` (centres undefined), for which the “odorant receptor agonist call” value was “inactive”.

The record behind these values is the M2OR odorant receptor database.
